Measured values reported in ChEMBL document CHEMBL4007382 (Eur J Med Chem, 2017).

Legend:
Mus musculus [1] = experiment: Cardiotoxicity in Kunming mouse assessed as change in heart rate at 20 mg/kg, ip measured after 25 mins by electrocardiogram (reference value: -43.17 +/- 15.26); type: toxicity, organism-based; conditions: in vivo
Mus musculus [2] = experiment: Cardiotoxicity in Kunming mouse assessed as change in heart rate at 20 mg/kg, ip measured after 29 mins by electrocardiogram (reference value: -47.2 +/- 24.77); type: toxicity, organism-based; conditions: in vivo
Mus musculus [3] = experiment: Cardiotoxicity in Kunming mouse assessed as change in heart rate at 20 mg/kg, ip measured after 22 mins by electrocardiogram (reference value: -41.94 +/- 12.51); type: toxicity, organism-based; conditions: in vivo
Mus musculus [4] = experiment: Cardiotoxicity in Kunming mouse assessed as change in heart rate at 20 mg/kg, ip measured after 1 mins by electrocardiogram (reference value: -4.04 +/- 7.52); type: toxicity, organism-based; conditions: in vivo
Mus musculus [5] = experiment: Cardiotoxicity in Kunming mouse assessed as change in heart rate at 20 mg/kg, ip measured after 27 mins by electrocardiogram (reference value: -44.4 +/- 23.19); type: toxicity, organism-based; conditions: in vivo, 0.45 h
Mus musculus [6] = experiment: Cardiotoxicity in Kunming mouse assessed as change in heart rate at 20 mg/kg, ip measured after 34 mins by electrocardiogram (reference value: -35 +/- 23.88); type: toxicity, organism-based; conditions: in vivo
Mus musculus [7] = experiment: Cardiotoxicity in Kunming mouse assessed as change in heart rate at 20 mg/kg, ip measured after 24 mins by electrocardiogram (reference value: -44.48 +/- 12.38); type: toxicity, organism-based; conditions: in vivo, 0.4 h
Mus musculus [8] = experiment: Cardiotoxicity in Kunming mouse assessed as change in heart rate at 20 mg/kg, ip measured after 15 mins by electrocardiogram (reference value: -35.14 +/- 24.5); type: toxicity, organism-based; conditions: in vivo, 0.25 h
Acetylcholinesterase [9] = target: Acetylcholinesterase (Electrophorus electricus, UniProt O42275); experiment: Inhibition of electric eel AChE using S-acetylthiocholine iodide as substrate preincubated for 60 mins followed by substrate addition measured after 5 mins by Ellman's method
Mus musculus [10] = experiment: Cardiotoxicity in Kunming mouse assessed as change in heart rate at 20 mg/kg, ip measured after 12 mins by electrocardiogram (reference value: -40.39 +/- 20.17); type: toxicity, organism-based; conditions: in vivo, 0.2 h
Mus musculus [11] = experiment: Cardiotoxicity in Kunming mouse assessed as change in heart rate at 20 mg/kg, ip measured after 20 mins by electrocardiogram (reference value: -40.16 +/- 13.12); type: toxicity, organism-based; conditions: in vivo
Mus musculus [12] = experiment: Cardiotoxicity in Kunming mouse assessed as change in heart rate at 20 mg/kg, ip measured after 13 mins by electrocardiogram (reference value: -37.85 +/- 14.54); type: toxicity, organism-based; conditions: in vivo
Mus musculus [13] = experiment: Cardiotoxicity in Kunming mouse assessed as change in heart rate at 20 mg/kg, ip measured after 10 mins by electrocardiogram (reference value: -34.85 +/- 19.78); type: toxicity, organism-based; conditions: in vivo
Mus musculus [14] = experiment: Cardiotoxicity in Kunming mouse assessed as change in heart rate at 20 mg/kg, ip measured after 5 mins by electrocardiogram (reference value: -14.06 +/- 24.25); type: toxicity, organism-based; conditions: in vivo
Mus musculus [15] = experiment: Cardiotoxicity in Kunming mouse assessed as change in heart rate at 20 mg/kg, ip measured after 26 mins by electrocardiogram (reference value: -46.48 +/- 17.52); type: toxicity, organism-based; conditions: in vivo
Mus musculus [16] = experiment: Cardiotoxicity in Kunming mouse assessed as change in heart rate at 20 mg/kg, ip measured after 17 mins by electrocardiogram (reference value: -38.32 +/- 10.76); type: toxicity, organism-based; conditions: in vivo
Cholinesterase [17] = target: Cholinesterase (Homo sapiens, UniProt P06276); experiment: Inhibition of human plasma BuChE using S-butyrylthiocholine iodide as substrate preincubated for 60 mins followed by substrate addition measured after 5 mins by Ellman's method
Outline: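 Source was plasma from heparinised blood of one healthy donor, centrifuged at 1000 × g for 20 min at 25°C, stored at -80°C and diluted 150X. Ellman assay at pH 8 and 37°C with 60 min preincubation and seven inhibitor concentrations in water, 5×10^-8 to 5×10^-10 M. Triplicates.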

Mus musculus [18] = experiment: Cardiotoxicity in Kunming mouse assessed as change in heart rate at 20 mg/kg, ip measured after 7 mins by electrocardiogram (reference value: -25.9 +/- 22.08); type: toxicity, organism-based; conditions: in vivo
Mus musculus [19] = experiment: Cardiotoxicity in Kunming mouse assessed as change in heart rate at 20 mg/kg, ip measured after 33 mins by electrocardiogram (reference value: -39.12 +/- 24.73); type: toxicity, organism-based; conditions: in vivo, 0.55 h
Mus musculus [20] = experiment: Cardiotoxicity in Kunming mouse assessed as change in heart rate at 20 mg/kg, ip measured after 3 mins by electrocardiogram (reference value: -14.4 +/- 19.94); type: toxicity, organism-based; conditions: in vivo, 0.05 h
Mus musculus [21] = experiment: Cardiotoxicity in Kunming mouse assessed as change in heart rate at 20 mg/kg, ip measured after 30 mins by electrocardiogram (reference value: -43.78 +/- 22.71); type: toxicity, organism-based; conditions: in vivo, 0.5 h
Mus musculus [22] = experiment: Cardiotoxicity in Kunming mouse assessed as change in heart rate at 20 mg/kg, ip measured after 2 mins by electrocardiogram (reference value: -16.36 +/- 11.14); type: toxicity, organism-based; conditions: in vivo
Mus musculus [23] = experiment: Cardiotoxicity in Kunming mouse assessed as change in heart rate at 20 mg/kg, ip measured after 35 mins by electrocardiogram (reference value: -31.81 +/- 27.31); type: toxicity, organism-based; conditions: in vivo
Mus musculus [24] = experiment: Cardiotoxicity in Kunming mouse assessed as change in heart rate at 20 mg/kg, ip measured after 14 mins by electrocardiogram (reference value: -38.12 +/- 19.53); type: toxicity, organism-based; conditions: in vivo
Mus musculus [25] = experiment: Cardiotoxicity in Kunming mouse assessed as change in heart rate at 20 mg/kg, ip measured after 8 mins by electrocardiogram (reference value: -27.98 +/- 16.02); type: toxicity, organism-based; conditions: in vivo
Mus musculus [26] = experiment: Cardiotoxicity in Kunming mouse assessed as change in heart rate at 20 mg/kg, ip measured after 9 mins by electrocardiogram (reference value: -31.96 +/- 17.01); type: toxicity, organism-based; conditions: in vivo, 0.15 h
Mus musculus [27] = experiment: Cardiotoxicity in Kunming mouse assessed as change in heart rate at 20 mg/kg, ip measured after 4 mins by electrocardiogram (reference value: -13.79 +/- 13.4); type: toxicity, organism-based; conditions: in vivo
Mus musculus [28] = experiment: Cardiotoxicity in Kunming mouse assessed as change in heart rate at 20 mg/kg, ip measured after 23 mins by electrocardiogram (reference value: -44.9 +/- 14.57); type: toxicity, organism-based; conditions: in vivo
Acetylcholinesterase [29] = target: Acetylcholinesterase (Homo sapiens, UniProt P22303); experiment: Inhibition of human erythrocytes AChE using S-acetylthiocholine iodide as substrate preincubated for 60 mins followed by substrate addition measured after 5 mins by Ellman's method
Cholinesterase [30] = target: Cholinesterase (Equus caballus, UniProt P81908); experiment: Irreversible inhibition of equine serum BuChE assessed as second order carbamylation rate constant using S-butyrylthiocholine iodide as substrate preincubated up to 45 mins followed by substrate addition measured after 5 mins
Outline: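 Equine BChE, pH 8, 37°C, was preincubated for 1, 2, 4, 8, 15, 30 and 45 min with inhibitor at 1×10^-7 to 5×10^-6 M (seven levels). Residual activity was read by Ellman with BTCh and normalised to a water control at each time. kobs came from a one-phase exponential decay fit; k_I1 came from the linear kobs versus concentration relation.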

Chain of Acetylcholinesterase (Electrophorus electricus, UniProt O42275) (O42275 whole entry): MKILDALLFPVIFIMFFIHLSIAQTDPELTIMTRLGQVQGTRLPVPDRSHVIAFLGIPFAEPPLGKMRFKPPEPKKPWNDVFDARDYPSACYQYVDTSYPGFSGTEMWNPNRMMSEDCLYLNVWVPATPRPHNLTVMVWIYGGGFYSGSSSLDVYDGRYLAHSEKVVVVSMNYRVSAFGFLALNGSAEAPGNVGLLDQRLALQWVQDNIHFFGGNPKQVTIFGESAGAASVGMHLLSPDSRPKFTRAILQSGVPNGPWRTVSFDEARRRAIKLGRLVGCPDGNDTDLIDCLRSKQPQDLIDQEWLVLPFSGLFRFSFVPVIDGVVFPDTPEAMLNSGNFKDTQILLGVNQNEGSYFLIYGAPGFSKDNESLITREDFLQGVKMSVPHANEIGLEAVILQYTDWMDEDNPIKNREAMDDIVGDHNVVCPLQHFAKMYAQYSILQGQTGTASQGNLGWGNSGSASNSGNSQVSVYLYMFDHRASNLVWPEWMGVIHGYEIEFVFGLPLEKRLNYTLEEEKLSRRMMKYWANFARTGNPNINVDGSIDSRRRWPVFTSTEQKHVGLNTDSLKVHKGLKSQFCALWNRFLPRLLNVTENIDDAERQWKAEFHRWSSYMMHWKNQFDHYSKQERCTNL
Chain of Cholinesterase (Homo sapiens, UniProt P06276) (P06276 whole entry): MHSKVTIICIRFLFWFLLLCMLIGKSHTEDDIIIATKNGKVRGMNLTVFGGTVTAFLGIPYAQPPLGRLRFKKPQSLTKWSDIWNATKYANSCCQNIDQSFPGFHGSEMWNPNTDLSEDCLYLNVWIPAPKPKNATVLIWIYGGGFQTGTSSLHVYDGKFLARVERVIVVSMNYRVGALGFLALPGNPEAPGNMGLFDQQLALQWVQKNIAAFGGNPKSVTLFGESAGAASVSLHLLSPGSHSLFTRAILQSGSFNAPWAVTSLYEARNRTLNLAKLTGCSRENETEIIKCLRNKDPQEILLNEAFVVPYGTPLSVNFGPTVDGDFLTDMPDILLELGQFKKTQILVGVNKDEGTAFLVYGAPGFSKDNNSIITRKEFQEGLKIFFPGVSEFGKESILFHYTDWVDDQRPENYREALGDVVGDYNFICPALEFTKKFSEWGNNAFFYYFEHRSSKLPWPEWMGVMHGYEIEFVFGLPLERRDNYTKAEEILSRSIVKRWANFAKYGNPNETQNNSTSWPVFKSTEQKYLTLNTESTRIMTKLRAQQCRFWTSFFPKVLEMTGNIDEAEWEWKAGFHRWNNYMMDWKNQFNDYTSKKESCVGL
Chain of Cholinesterase (Equus caballus, UniProt P81908) (P81908 whole entry): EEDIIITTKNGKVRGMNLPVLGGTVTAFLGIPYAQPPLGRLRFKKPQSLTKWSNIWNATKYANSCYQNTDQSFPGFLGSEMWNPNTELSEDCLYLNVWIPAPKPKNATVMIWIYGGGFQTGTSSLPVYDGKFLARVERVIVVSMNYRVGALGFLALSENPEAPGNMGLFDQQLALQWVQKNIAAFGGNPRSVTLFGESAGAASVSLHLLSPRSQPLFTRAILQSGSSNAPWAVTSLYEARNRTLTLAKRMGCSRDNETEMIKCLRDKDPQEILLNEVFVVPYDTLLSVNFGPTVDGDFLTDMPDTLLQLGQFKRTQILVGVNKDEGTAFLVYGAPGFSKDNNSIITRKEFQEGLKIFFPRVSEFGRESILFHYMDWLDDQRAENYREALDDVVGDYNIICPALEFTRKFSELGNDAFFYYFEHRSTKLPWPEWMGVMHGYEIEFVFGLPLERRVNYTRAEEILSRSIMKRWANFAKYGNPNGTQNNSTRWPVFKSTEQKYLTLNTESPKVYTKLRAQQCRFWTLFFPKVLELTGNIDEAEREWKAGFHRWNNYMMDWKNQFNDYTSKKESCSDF
Chain of Acetylcholinesterase (Homo sapiens, UniProt P22303) (P22303 whole entry): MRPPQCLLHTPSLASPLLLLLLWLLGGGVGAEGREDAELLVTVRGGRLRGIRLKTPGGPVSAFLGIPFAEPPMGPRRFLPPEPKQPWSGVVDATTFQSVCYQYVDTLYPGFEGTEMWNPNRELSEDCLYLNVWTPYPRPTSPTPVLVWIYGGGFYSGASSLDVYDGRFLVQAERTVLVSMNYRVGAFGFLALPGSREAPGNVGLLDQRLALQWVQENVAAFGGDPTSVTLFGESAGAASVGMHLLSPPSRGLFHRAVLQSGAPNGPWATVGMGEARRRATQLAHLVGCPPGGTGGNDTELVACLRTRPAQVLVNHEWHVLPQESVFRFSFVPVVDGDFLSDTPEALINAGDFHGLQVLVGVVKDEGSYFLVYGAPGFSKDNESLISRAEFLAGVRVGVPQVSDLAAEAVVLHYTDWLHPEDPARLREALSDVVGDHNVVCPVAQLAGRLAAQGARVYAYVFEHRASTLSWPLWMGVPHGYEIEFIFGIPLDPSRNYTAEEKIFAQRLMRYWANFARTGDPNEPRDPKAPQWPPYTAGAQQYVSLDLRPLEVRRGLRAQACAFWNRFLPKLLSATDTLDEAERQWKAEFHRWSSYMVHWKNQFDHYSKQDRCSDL

| Compound | Activity (Mus musculus [1]) [bpm] | Activity (Mus musculus [2]) [bpm] | Activity (Mus musculus [3]) [bpm] | Activity (Mus musculus [4]) [bpm] | Activity (Mus musculus [5]) [bpm] | Activity (Mus musculus [6]) [bpm] | Activity (Mus musculus [7]) [bpm] | Activity (Mus musculus [8]) [bpm] | IC50 (Acetylcholinesterase [9]) [µM] | Activity (Mus musculus [10]) [bpm] | Activity (Mus musculus [11]) [bpm] | Activity (Mus musculus [12]) [bpm] | Activity (Mus musculus [13]) [bpm] | Activity (Mus musculus [14]) [bpm] | Activity (Mus musculus [15]) [bpm] | Activity (Mus musculus [16]) [bpm] | IC50 (Cholinesterase [17]) [nM] | Activity (Mus musculus [18]) [bpm] | Activity (Mus musculus [19]) [bpm] | Activity (Mus musculus [20]) [bpm] | other results |
| --- | --- | --- | --- | --- | --- | --- | --- | --- | --- | --- | --- | --- | --- | --- | --- | --- | --- | --- | --- | --- | --- |
| CN(C)C(=O)Oc1cc(OC(=O)N(C)C)cc(C(O)CNC(C)(C)C)c1 (stereo not given) [BAMBUTEROL] | 30.43 | -23.87 | 48.65 | -2.81 | -1.54 | -6.04 | 29.39 | 53.3 | > 100 | 15.49 | 34.4 | 15.31 | -0.24 | 17.67 | 11.92 | 45.59 | 4.29 | 16.59 | 4.05 | 2.1 | Activity (Mus musculus [21]): -20.41 bpm; Activity (Mus musculus [22]): -2.66 bpm; Activity (Mus musculus [23]): -2.92 bpm; Activity (Mus musculus [24]): 39.93 bpm; Activity (Mus musculus [25]): 9.76 bpm; Activity (Mus musculus [26]): 0.55 bpm; Activity (Mus musculus [27]): 3.77 bpm; Activity (Mus musculus [28]): 48.77 bpm; IC50 (Acetylcholinesterase [29]): > 10 µM; Ki (Cholinesterase [30]): 1.44 ×10⁵ /M/min |
| CCC(C)(C)NCC(O)c1cc(OC(=O)N(C)C)cc(OC(=O)N(C)C)c1.Cl (stereo not given) | -44.42 | -37.74 | -41.75 | -18.58 | -32.47 | -37.47 | -42.92 | -49.12 | > 100 | -46.97 | -40.62 | -43.71 | -40.41 | -28.9 | -42.44 | -40.25 | 7.28 | -33.53 | -39.88 | -22.65 | Activity (Mus musculus [21]): -36.5 bpm; Activity (Mus musculus [22]): -21.23 bpm; Activity (Mus musculus [23]): -37.47 bpm; Activity (Mus musculus [24]): -51.28 bpm; Activity (Mus musculus [25]): -32.94 bpm; Activity (Mus musculus [26]): -34.87 bpm; Activity (Mus musculus [27]): -26.67 bpm; Activity (Mus musculus [28]): -41.98 bpm; IC50 (Acetylcholinesterase [29]): > 10 µM; Ki (Cholinesterase [30]): 1.42 ×10⁵ /M/min |
| CCN(C)C(=O)Oc1cc(OC(=O)N(C)CC)cc(C(O)CNC(C)(C)CC)c1.Cl (stereo not given) | -0.22 | -5.1 | 0.05 | -0.1 | -4.43 | -5.5 | 3.13 | -2.32 | > 100 | -4.45 | 0.13 | -3.93 | -6.25 | 0.25 | -0.88 | 4.98 | 7.12 | -3.03 | -2.93 | 0.93 | Activity (Mus musculus [21]): -1.5 bpm; Activity (Mus musculus [22]): -1.28 bpm; Activity (Mus musculus [23]): -11.4 bpm; Activity (Mus musculus [24]): -4.15 bpm; Activity (Mus musculus [25]): -4.23 bpm; Activity (Mus musculus [26]): -5.8 bpm; Activity (Mus musculus [27]): 2.55 bpm; Activity (Mus musculus [28]): 0.52 bpm; IC50 (Acetylcholinesterase [29]): > 10 µM; Ki (Cholinesterase [30]): 1.49 ×10⁵ /M/min |
